Data set [1] deals with HaCaT. Briefly: Inhibition of PGE2 production in human HaCaT cells after 24 hrs by RIA. In kind it is functional, cell-based.
The subject of data set [2] is HaCaT. Briefly: Inhibition of PGE2 production in human HaCaT cells at 5 uM after 24 hrs by RIA. In kind it is functional.
Data set [3] deals with HaCaT. The data set is described as follows: Antiproliferative activity against human HaCaT cells assessed as [3H]thymidine incorporation after 24 hrs. The data set is classed as cell-based. Put shortly:
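HaCaT keratinocytes were grown in DMEM with 10% FCS, penicillin and streptomycin at 37 °C and 5% CO₂. Cells were seeded at 4 × 10⁴/well for 24 h, then the medium was replaced and compounds or vehicle (1% EtOH) added for 24 h. Cells were pulsed 6 h with methyl-³H-thymidine (1 µCi/mL), and incorporation was counted by scintillation. %I at 5 µM; IC₅₀ from ≥4 concentrations (n = 6); mean ± SEM.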
A general note: Uptake of a labelled nucleoside into DNA is a usual measure of proliferation.

Data set [4] can be described thus: Antiproliferative activity against human HaCaT cells assessed as [3H]thymidine incorporation at 5 uM after 24 hrs. In kind it is cell-based.
Data set [5] relates to Neutrophil. Briefly: Inhibition of TPA-induced ROS production in human neutrophils at 5 uM by chemiluminescence. The data set is classed as functional.
Data set [6] deals with HaCaT. Briefly: Cytotoxicity against human HaCaT cells assessed as plasma membrane integrity damage at 5 uM. The data set is classed as cell-based. The procedure, abridged: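 Membrane damage in treated HaCaT keratinocytes was measured as LDH leakage into the culture medium, read as A550nm (mU), with compounds at 5 µM. Results are mean ± SEM; ANOVA followed by Dunnett's t-test.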

Data set [7] has as its system Radical scavenging activity. The data set is described as follows: Antioxidant activity assessed as DPPH free radical scavenging activity after 30 mins by assay in solution.
Data set [8] relates to Neutrophil. The data set is described as follows: Inhibition of TPA-induced ROS production in human neutrophils by chemiluminescence. The data set is classed as functional, cell-based.

IC50, inhibition and Activity data for seven molecules are collected here from ChEMBL document CHEMBL1148217, “Potential antipsoriatic avarol derivatives as antioxidants and inhibitors of PGE(2) generation and proliferation in the HaCaT cell line” (J Nat Prod, 2004).

Structures are written as SMILES.

As usually defined, the IC50 is the concentration at which inhibition is half-maximal. For orientation: inhibition means the change of the read-out against control, counted positive when it falls.

In the data set with HaCaT [1], `CS(=O)(=O)Nc1ccc([N+](=O)[O-])cc1OC1CCCCC1` [NS-398] returned an IC50 of 10 nM. Further, in the data set on HaCaT [2], testing at 5 µM gave an inhibition of 93.8%.

As to `O=C1c2c(O)cccc2Cc2cccc(O)c21` [ANTHRALIN], in the data set on HaCaT [3], the IC50 amounted to 2900 nM. The inhibition at 24 h, 5 µM in data set [4] worked out at 73.8%. In the data set on Neutrophil [5], this molecule showed an inhibition at 5 µM of 31.2%. For the same molecule, the Activity with HaCaT [6] was 59%.

Turning to `CNC1=CC(=O)C(C[C@]2(C)[C@@H](C)CC[C@]3(C)C(C)=CCC[C@@H]23)=CC1=O`, in data set [4], the inhibition at 24 h, 5 µM came out at 33.5%. The results for the inhibition at 5 µM in the data set on HaCaT [2] and in the data set on Neutrophil [5] were 54.8% and 37.8%, respectively.

As to `CC1=CCC[C@H]2[C@](C)(Cc3cc(O)ccc3O)[C@@H](C)CC[C@]12C` [AVAROL], the inhibition at 24 h, 5 µM in data set [4] came out at 18.9%. Also, the figures for the IC50 (in data set [7]; in the data set with Neutrophil [8]) were 18000 nM and 3600 nM, respectively. Also, the inhibition at 5 µM was found to be 4.9% in the data set on HaCaT [2] and 71.7% in the data set with Neutrophil [5].

`CC1=CCC[C@H]2[C@](C)(CC3=CC(=O)C=C(NCCc4c[nH]c5ccccc45)C3=O)[C@@H](C)CC[C@]12C`: the inhibition at 24 h, 5 µM in data set [4] was 33.3%. Moreover, the values for the inhibition at 5 µM in the data set on HaCaT [2] and in the data set on Neutrophil [5] were 47.1% and 25.2%, respectively.

For `COc1cc2ccc(=O)oc2c(O)c1O` [FRAXETIN], testing at 5 µM in the data set with Neutrophil [5] gave an inhibition of 76.4%. The same molecule yielded an IC50 with Neutrophil [8] of 1000 nM.

With `CC1=CCC[C@H]2[C@](C)(CC3=CC(=O)C(NCCc4c[nH]c5ccccc45)=CC3=O)[C@@H](C)CC[C@]12C`, the inhibition at 24 h, 5 µM in data set [4] was 36.7%. Moreover, the inhibition at 5 µM with HaCaT [2] was 50.4%; in the data set on Neutrophil [5] it was 26.7%.
